Source: ChEMBL document CHEMBL1268855 (J Nat Prod, 2010)
Active and inactive are the calls of the source. The rule behind the calls is not given here.

How the values were obtained:
Neuraminidase [1] = target: T1, Neuraminidase (Influenza A virus, UniProt B4URF0); experiment: Inhibition of Influenza A virus (A/chicken/Korea/01310/2001 (H9N2)) neuraminidase after 30 mins by spectrofluorimetric analysis
Neuraminidase [2] = target: T1, Neuraminidase; experiment: Inhibition of Influenza A virus (A/Sw/Kor/CAH1/04 (H1N1) KCTC 11165BP neuraminidase after 30 mins by spectrofluorimetric analysis
Influenza A virus [3] = experiment: Antiviral activity against influenza A virus A/PR/8/34(H1N1) infected in MDCK cells assessed as protection against virus-induced cytopathic effect after 3 to 4 days by neutral red dye assay; format: functional
Method in brief: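 Near-confluent MDCK monolayers (1 × 10^5 cells/well) inoculated with virus for 1 h, then medium replaced with DMEM containing 10 µg/mL trypsin plus compounds at several concentrations. Incubated 3-4 days at 37 °C, 5% CO2.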

MDCK = experiment: Cytotoxicity against MDCK cells at 97.56 uM after 48 hrs by neutral red dye assay; format: cell-based, Canis lupus familiaris; conditions: dog
Influenza A virus [4] = experiment: Antiviral activity against influenza A virus A/PR/8/34(H1N1) infected in MDCK cells at 3.18 uM after 24 hrs by immunofluorescence assay; format: functional, organism-based
Method in brief: (§1)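 MDCK cells on chamber slides infected with A/PR/8/34 at 1000 TCID50/mL for 2 h in infection medium (DMEM, 0.5% BSA, 1.5 µg/mL trypsin). Then cultured with compound in 5% FBS DMEM for 24 h at 37 °C. Cells fixed in 4% paraformaldehyde, permeabilised, stained with anti-M1 monoclonal antibody, FITC anti-mouse IgG secondary and DAPI. Fluorescence-positive cells counted by fluorescence microscopy.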

Influenza A virus [5] = experiment: Antiviral activity against influenza A virus A/PR/8/34(H1N1) infected in MDCK cells at 15.92 uM after 24 hrs by immunofluorescence assay; format: functional, organism-based; method in brief: as §1

T1 sequence (B4URF0 whole entry): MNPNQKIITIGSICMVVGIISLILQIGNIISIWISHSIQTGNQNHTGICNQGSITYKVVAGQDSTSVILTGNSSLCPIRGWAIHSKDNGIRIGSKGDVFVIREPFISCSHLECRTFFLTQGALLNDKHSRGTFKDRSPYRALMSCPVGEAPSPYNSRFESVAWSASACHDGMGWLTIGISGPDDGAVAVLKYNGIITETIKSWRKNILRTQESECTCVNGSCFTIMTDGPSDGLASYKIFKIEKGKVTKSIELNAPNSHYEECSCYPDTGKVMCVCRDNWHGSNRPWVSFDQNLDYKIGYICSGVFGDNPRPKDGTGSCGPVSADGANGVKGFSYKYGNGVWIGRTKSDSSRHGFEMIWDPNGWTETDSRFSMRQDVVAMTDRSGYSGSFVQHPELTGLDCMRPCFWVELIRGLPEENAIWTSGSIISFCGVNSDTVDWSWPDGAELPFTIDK

SMILES	IC50 (Neuraminidase [1]) [µM]	IC50 (Neuraminidase [2]) [µM]	other results
COc1c(C)c(O)c(C)c2c1C(=O)C[C@@](O)(c1ccccc1)O2	285	283	
COc1c(C)c(O)c(C)c(O)c1C(=O)/C=C/c1ccccc1			CC50 (Influenza A virus [3]): 78.4 µM
COc1c(C)c2c(c(O)c1C=O)C(=O)C[C@@H](c1ccccc1)O2	256	269	
Cc1c(O)c(C)c2c(c1O)C(=O)[C@H](O)[C@@H](c1ccccc1)O2	368	375	
COc1cc(O)c(C)c(O)c1C(=O)/C=C/c1ccccc1			CC50 (Influenza A virus [3]): 135 µM
COc1c(C)c(O)c2c(c1C)O[C@H](c1ccccc1)CC2=O	> 500	> 500	
Cc1c(O)c(C)c2c(c1O)C(=O)C[C@@H](c1ccccc1)O2 [DEMETHOXYMATTEUCINOL]	319	334	
COc1c(C)c(O)c2c(c1C=O)O[C@H](c1ccccc1)CC2=O	299	290	
CCOC(=O)C1=C[C@@H](OC(CC)CC)[C@H](NC(C)=O)[C@@H](N)C1 [OSELTAMIVIR]			Activity (MDCK): 7%
COc1c(C)c(O)c(C)c2oc(-c3ccccc3)cc(=O)c12	363	414	
COc1cc(O)c(C)c2c1C(=O)C[C@@H](c1ccccc1)O2	> 500	> 500	
COc1c(C)c(O)c(C)c2occ(-c3ccccc3)c(=O)c12	391	431	
Cc1c(O)cc(O)c2c1O[C@H](c1ccccc1)CC2=O	> 500	> 500	
COc1c(C)c(O)c(C)c(O)c1C(=O)/C=C/c1ccc(O)cc1			Activity (Influenza A virus [4]): Active; CC50 (Influenza A virus [3]): > 120 µM; Activity (Influenza A virus [5]): Active
COc1c(C)c(O)c(C)c(O)c1C(=O)/C=C/c1ccccc1O			CC50 (Influenza A virus [3]): > 120 µM
